Assay results from ChEMBL document CHEMBL1154235, “Rational design and semisynthesis of betulinic acid analogues as potent topoisomerase inhibitors” (J Nat Prod, 2009).
Active and inactive are the calls of the source. The calls are words filed in the database; no cut-off is given here.

What was measured:
DU-145 = experiment: Cytotoxicity against human DU145 cells assessed as cell growth at 10 uM; type: functional; details: read-out: Activity
Procedure, shortened: (§1)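 Single-dose screen at 10 µM against the 60 human cell line panel, run by the NCI Developmental Therapeutics Program and scored as cell growth.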

MCF7 = experiment: Cytotoxicity against human MCF7 cells assessed as cell growth at 10 uM; type: functional; details: read-out: Activity; procedure, shortened: as §1
SW-620 = experiment: Cytotoxicity against human SW620 cells assessed as cell growth at 10 uM; type: functional; details: read-out: Activity
SK-MEL-28 = experiment: Cytotoxicity against human SK-MEL-28 cells assessed as cell growth at 10 uM; type: functional; details: read-out: Activity; procedure, shortened: as §1
MDA-MB-435 = experiment: Cytotoxicity against human MDA-MB-435 cells assessed as cell growth at 10 uM; type: functional; details: read-out: Activity; procedure, shortened: as §1
OVCAR-8 = experiment: Cytotoxicity against human OVCAR8 cells assessed as cell growth at 10 uM; type: functional; details: read-out: Activity; procedure, shortened: as §1
T47D = experiment: Cytotoxicity against human T47D cells assessed as cell growth at 10 uM; type: functional; details: read-out: Activity
RXF 393 = experiment: Cytotoxicity against human […] cells assessed as cell growth at 10 uM; type: functional; details: read-out: Activity; procedure, shortened: as §1
OVCAR-3 = experiment: Cytotoxicity against human OVCAR-3 cells assessed as cell growth at 10 uM; type: functional; details: read-out: Activity; procedure, shortened: as §1
SK-OV-3 = experiment: Cytotoxicity against human SKOV3 cells assessed as cell growth at 10 uM; type: functional; details: read-out: Activity; procedure, shortened: as §1
EKVX = experiment: Cytotoxicity against human EKVX cells assessed as cell growth at 10 uM; type: functional; details: read-out: Activity; procedure, shortened: as §1
OVCAR-4 = experiment: Cytotoxicity against human OVCAR4 cells assessed as cell growth at 10 uM; type: functional; details: read-out: Activity; procedure, shortened: as §1
HL-60(TB) = experiment: Cytotoxicity against human HL-60(TB) cells assessed as cell growth at 10 uM; type: functional; details: read-out: Activity
Procedure, shortened: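 Single-dose screen run externally by the NCI Developmental Therapeutics Program across its 60 human tumour cell line panel. Compound tested at 10 µM.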

HCT-116 [1] = experiment: Cytotoxicity against human HCT116 cells assessed as cell growth at 10 uM; type: functional; details: read-out: Activity; procedure, shortened: as §1
SNB-75 = experiment: Cytotoxicity against human SNB75 cells assessed as cell growth at 10 uM; type: functional; details: read-out: Activity
NCI/ADR-RES = experiment: Cytotoxicity against human NCI/ADR-RES cells assessed as cell growth at 10 uM; type: functional; details: read-out: Activity; procedure, shortened: as §1
CCRF-CEM = experiment: Cytotoxicity against human CCRF-CEM cells assessed as cell growth at 10 uM; type: functional; details: read-out: Activity; procedure, shortened: as §1
SNB-19 = experiment: Cytotoxicity against human SNB19 cells assessed as cell growth at 10 uM; type: functional; details: read-out: Activity; procedure, shortened: as §1
NCI-H322M = experiment: Cytotoxicity against human NCI-H322M cells assessed as cell growth at 10 uM; type: functional; details: read-out: Activity; procedure, shortened: as §1
HCC 2998 = experiment: Cytotoxicity against human HCC2998 cells assessed as cell growth at 10 uM; type: functional; details: read-out: Activity; procedure, shortened: as §1
NCI-H522 = experiment: Cytotoxicity against human NCI-H522 cells assessed as cell growth at 10 uM; type: functional; details: read-out: Activity; procedure, shortened: as §1
TK-10 = experiment: Cytotoxicity against human TK10 cells assessed as cell growth at 10 uM; type: functional; details: read-out: Activity
LOX IMVI = experiment: Cytotoxicity against human LOXIMVI cells assessed as cell growth at 10 uM; type: functional; details: read-out: Activity; procedure, shortened: as §1
NCI-H23 = experiment: Cytotoxicity against human NCI-H23 cells assessed as cell growth at 10 uM; type: functional; details: read-out: Activity; procedure, shortened: as §1
SF-539 = experiment: Cytotoxicity against human SF539 cells assessed as cell growth at 10 uM; type: functional; details: read-out: Activity; procedure, shortened: as §1
NCI-H226 = experiment: Cytotoxicity against human NCI-H226 cells assessed as cell growth at 10 uM; type: functional; details: read-out: Activity; procedure, shortened: as §1
CAKI-1 = experiment: Cytotoxicity against human Caki1 cells assessed as cell growth at 10 uM; type: functional; details: read-out: Activity; procedure, shortened: as §1
A498 = experiment: Cytotoxicity against human A498 cells assessed as cell growth at 10 uM; type: functional; details: read-out: Activity; procedure, shortened: as §1
MOLT-4 = experiment: Cytotoxicity against human MOLT4 cells assessed as cell growth at 10 uM; type: functional; details: read-out: Activity; procedure, shortened: as §1
SF-268 = experiment: Cytotoxicity against human SF268 cells assessed as cell growth at 10 uM; type: functional; details: read-out: Activity; procedure, shortened: as §1
[2] = target: T1, DNA topoisomerase 1 (Homo sapiens) (UniProt P11387); experiment: Inhibition of topoisomerase 1 catalytic activity assessed as relaxation of supercoiled plasmid DNA at 100 uM after 30 mins by agarose gel electrophoresis
T1 sequence (whole entry): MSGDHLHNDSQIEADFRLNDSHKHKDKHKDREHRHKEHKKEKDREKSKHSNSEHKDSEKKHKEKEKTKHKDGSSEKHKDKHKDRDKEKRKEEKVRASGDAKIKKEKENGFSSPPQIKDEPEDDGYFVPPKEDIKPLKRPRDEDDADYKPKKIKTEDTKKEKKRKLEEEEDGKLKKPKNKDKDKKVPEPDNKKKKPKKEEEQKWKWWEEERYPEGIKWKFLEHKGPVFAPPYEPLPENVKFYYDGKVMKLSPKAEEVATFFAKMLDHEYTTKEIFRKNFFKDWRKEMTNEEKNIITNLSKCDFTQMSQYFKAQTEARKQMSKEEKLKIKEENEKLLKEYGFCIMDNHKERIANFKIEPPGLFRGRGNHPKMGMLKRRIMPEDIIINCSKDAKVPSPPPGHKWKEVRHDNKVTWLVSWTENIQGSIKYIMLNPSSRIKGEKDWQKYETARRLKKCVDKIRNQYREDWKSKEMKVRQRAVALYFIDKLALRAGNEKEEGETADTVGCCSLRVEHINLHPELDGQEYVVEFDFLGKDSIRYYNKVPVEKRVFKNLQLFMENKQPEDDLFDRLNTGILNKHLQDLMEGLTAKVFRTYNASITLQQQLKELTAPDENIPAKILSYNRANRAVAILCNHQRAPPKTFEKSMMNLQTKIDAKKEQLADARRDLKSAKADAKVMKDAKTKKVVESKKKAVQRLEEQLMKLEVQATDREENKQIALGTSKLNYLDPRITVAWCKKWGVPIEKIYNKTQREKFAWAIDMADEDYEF
Procedure, shortened: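 Compound at 100 µM final with topoisomerase I (2U), 37 °C 30 min. Stopped with 1% SDS, proteinase K digestion, 1% agarose TAE gel, ethidium bromide stain, imaging quantitation. Scored 0 to 3+ against camptothecin.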

BT-549 = experiment: Cytotoxicity against human BT549 cells assessed as cell growth at 10 uM; type: functional; details: read-out: Activity; procedure, shortened: as §1
U-251 = experiment: Cytotoxicity against human U251 cells assessed as cell growth at 10 uM; type: functional; details: read-out: Activity
KM12 = experiment: Cytotoxicity against human KM12 cells assessed as cell growth at 10 uM; type: functional; details: read-out: Activity; procedure, shortened: as §1
HCT-116 [3] = experiment: Antiproliferative activity against human HCT116 cells after 3 days by XTT assay; type: functional, cell-based; details: HCT-116, 72 h
Procedure, shortened: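 Cells plated at 4000/well and grown 1 day at 37 °C, then exposed to a range of drug concentrations for 3 more days. Read-out by XTT tetrazolium reduction on a plate reader. Each concentration run in triplicate. IC50 taken from a linear-quadratic fit. Assays repeated two or three times and reported as mean ± SE. HCT-116 kept in modified McCoy's 5a and SW948 in Leibovitz's L-15, each with 10% heat-inactivated FBS and 2 mM L-glutamine.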

K562 = experiment: Cytotoxicity against human K562 cells assessed as cell growth at 10 uM; type: functional; details: read-out: Activity; procedure, shortened: as §1
HOP-92 = experiment: Cytotoxicity against human HOP92 cells assessed as cell growth at 10 uM; type: functional; details: read-out: Activity; procedure, shortened: as §1
COLO 205 = experiment: Cytotoxicity against human COLO205 cells assessed as cell growth at 10 uM; type: functional; details: read-out: Activity; procedure, shortened: as §1

With `C=C(C)[C@@H]1CC[C@]2(C(O)=S)CC[C@]3(C)[C@H](CC[C@@H]4[C@@]5(C)CC[C@H](O)C(C)(C)[C@@H]5CC[C@]43C)[C@@H]12` as the compound, how does the growth at 10 µM (DU-145) read?
Its growth at 10 µM is 130%.

And the growth at 10 µM (MCF7)?
Its growth at 10 µM is 100%.

And the growth at 10 µM (SW-620)?
Its growth at 10 µM is 92.2%.

And the growth at 10 µM (SK-MEL-28)?
Its growth at 10 µM is 141%.

What about the growth at 10 µM (MDA-MB-435) of the same compound?
Its growth at 10 µM is 91.3%.

And the growth at 10 µM (OVCAR-8)?
The growth at 10 µM was 101%.

And the growth at 10 µM (T47D)?
Its growth at 10 µM is 98.5%.

And the growth at 10 µM (RXF 393)?
The growth at 10 µM was 112%.

What about the growth at 10 µM (OVCAR-3) of the same compound?
The growth at 10 µM was 94.9%.

What about the growth at 10 µM (SK-OV-3) of the same compound?
The growth at 10 µM was 113%.

What about the growth at 10 µM (EKVX) of the same compound?
Its growth at 10 µM is 103%.

And the growth at 10 µM (OVCAR-4)?
Its growth at 10 µM is 112%.

And the growth at 10 µM (HL-60(TB))?
The growth at 10 µM was 134%.

What about the growth at 10 µM (HCT-116 [1]) of the same compound?
Its growth at 10 µM is 85.2%.

And the growth at 10 µM (SNB-75)?
The growth at 10 µM was 108%.

What about the growth at 10 µM (NCI/ADR-RES) of the same compound?
The growth at 10 µM was 113%.

And the growth at 10 µM (CCRF-CEM)?
Its growth at 10 µM is 99.1%.

And the growth at 10 µM (SNB-19)?
The growth at 10 µM was 113%.

And the growth at 10 µM (NCI-H322M)?
Its growth at 10 µM is 109%.

What about the growth at 10 µM (HCC 2998) of the same compound?
Its growth at 10 µM is 128%.

What about the growth at 10 µM (NCI-H522) of the same compound?
Its growth at 10 µM is 71.9%.

And the growth at 10 µM (TK-10)?
The growth at 10 µM was 94.2%.

What about the growth at 10 µM (LOX IMVI) of the same compound?
Its growth at 10 µM is 101%.

What about the growth at 10 µM (NCI-H23) of the same compound?
Its growth at 10 µM is 93.4%.

And the growth at 10 µM (SF-539)?
Its growth at 10 µM is 111%.

What about the growth at 10 µM (NCI-H226) of the same compound?
The growth at 10 µM was 108%.

And the growth at 10 µM (CAKI-1)?
The growth at 10 µM was 100%.

What about the growth at 10 µM (A498) of the same compound?
The growth at 10 µM was 129%.

And the growth at 10 µM (MOLT-4)?
Its growth at 10 µM is 131%.

And the growth at 10 µM (SF-268)?
Its growth at 10 µM is 92.7%.

And the inhibition [2]?
Its inhibition is “inactive”.

What about the growth at 10 µM (BT-549) of the same compound?
The growth at 10 µM was 94.8%.

And the growth at 10 µM (U-251)?
The growth at 10 µM was 105%.

And the growth at 10 µM (KM12)?
Its growth at 10 µM is 84.7%.

And the IC50 (HCT-116 [3])?
Its IC50 is > 25 µM.

What about the growth at 10 µM (K562) of the same compound?
Its growth at 10 µM is 127%.

What about the growth at 10 µM (HOP-92) of the same compound?
The growth at 10 µM was 158%.

And the growth at 10 µM (COLO 205)?
The growth at 10 µM was 129%.
